Laboratory results: the array DNA melting data of Ke et al. (doi:10.1101/2024.01.08.574731)

Legend:
[1] = folding enthalpy; higher = less favourable; fluorescence melt of hairpins on a sequencing array, two-state fit; settings: sodium 0.088 M
How it was run: (§1)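 Melting temperature and folding enthalpy were obtained by bootstrapped two-state fitting. Fits used Cy3 fluorescence of library hairpins with annealed Cy3 and quencher oligos on a sequenced MiSeq flow cell, imaged in 50 mM Na-HEPES pH 8.0, 25 mM NaCl in 2.5 °C steps up to 60 °C and normalised to pre-quench Cy3 and control constructs. Four replicates were combined by inverse-variance weighting, and fitted temperatures were raised by 9.35 °C to match UV melts.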

[2] = melting temperature; fluorescence melt of hairpins on a sequencing array, two-state fit, raised by 9.35 °C to match UV melts; settings: sodium 0.088 M
How it was run: as §1

| Sequence | folding enthalpy [1] | Tm [2] |
| --- | --- | --- |
| GAGGGTGGAAACACCCCC (.(((((....))))).) | -10.7 kcal/mol | 44.8 °C |
| GGAATCGGAAACGGTTCC ((((.((....)).)))) | -44.5 kcal/mol | 52.2 °C |
| GATGACGGAAACGTCACC (.(((((....))))).) | -14.6 kcal/mol | 40 °C |
| GTAAGAGAAATCTTAC ((((((....)))))) | -22 kcal/mol | 38.6 °C |
| GCTTAGCGAAAGCGCAGC (((..((....))..))) | -17.6 kcal/mol | 46.9 °C |
| GCGCGACGAAAGTCCGC (((.(((....)))))) | -29 kcal/mol | 66.8 °C |
| GGTAACCGAAAGGTGACC (((.(((....))).))) | -36.3 kcal/mol | 55.4 °C |
| GTTGCTCGAAAGAGAAC (((.(((....)))))) | -20.2 kcal/mol | 34.4 °C |
| GATCTCAAGCGAGATC ((((((....)))))) | -37.6 kcal/mol | 50.4 °C |
| GACTCCGAAAGGATTGTC ((((((....)))..))) | -16.3 kcal/mol | 36.8 °C |
| GATCGAATTATCGATC ((((((....)))))) | -38.2 kcal/mol | 50.7 °C |
| GATAGCCGAAAGGCCATC (((.(((....))).))) | -13.8 kcal/mol | 39.6 °C |
| GAGTCTGGAAACAGATTC ((.((((....)))).)) | -26.2 kcal/mol | 40.9 °C |
| CGTACCGGAAACGGCACG (((.(((....))).))) | -39.9 kcal/mol | 50.2 °C |
| GCACGCGGAAACACGTGC (((((.(....).))))) | -51.2 kcal/mol | 57.1 °C |
| GCCCGGCGAAAGCTGCGC ((.(.((....)).).)) | -17.6 kcal/mol | 44.2 °C |
| GGGCAACGAAAGTTCCCC (((.(((....))).))) | -20.2 kcal/mol | 47.2 °C |
| GCGGAAGCCCGC ((((....)))) | -14 kcal/mol | 57.3 °C |
| GCCACGCGAAAGCTTGGC ((((.((....)).)))) | -35.5 kcal/mol | 66 °C |
| GCGTCTGCACGC ((((....)))) | -17.6 kcal/mol | 52.5 °C |
| GTCCACTCGAAAGAGGAC (((..(((....)))))) | -23 kcal/mol | 37.4 °C |
| GCCTAGACGAAAGTCGGC (((..(((....)))))) | -21.6 kcal/mol | 53.3 °C |
| GGGCCTGGAAACGGGCTC (.(((.(....).))).) | -24 kcal/mol | 50.2 °C |

| Sequence | folding enthalpy [1] | Tm [2] |
| --- | --- | --- |
| GCCTCTCCGAAAGGAGGC (((..(((....)))))) | -12.4 kcal/mol | 52.9 °C |
| GTGACGCGAAAGCGACAC (((.(((....))).))) | -33.9 kcal/mol | 69.3 °C |
| GGCCTAACGAAAGTTGCC (((..(((....)))))) | -20.9 kcal/mol | 38.7 °C |
| GTTACGCGAAAGCGAAC (((.(((....)))))) | -13.7 kcal/mol | 40 °C |
| GCTTTTGGAAACAGAAGC ((((.((....)).)))) | -25.1 kcal/mol | 41.4 °C |
| GGCTCGGGAAACCGAGTC (.(((((....))))).) | -29.9 kcal/mol | 61.5 °C |
| GTATGCCCGAAAGGGTAC (((..(((....)))))) | -8.06 kcal/mol | 31.2 °C |
| GGTCTGGAAACAGACC ((((((....)))))) | -38 kcal/mol | 63.9 °C |
| GATCGGTTATCCGATC ((((((....)))))) | -36.8 kcal/mol | 58.9 °C |
| GTCTACGAAAGTAAGGAC ((((((....)))..))) | -19.5 kcal/mol | 31.2 °C |
| GTCGATGGAAACGTTGAC (((.(.(....).).))) | -20.5 kcal/mol | 34.6 °C |
| GTTCTCGAAAGAGAAC ((((((....)))))) | -35.2 kcal/mol | 61 °C |
| GCGAGCGGAAACGTTCGC ((((.((....)).)))) | -41.2 kcal/mol | 63.4 °C |
| GATCGGTTAACCGATC ((((((....)))))) | -47.3 kcal/mol | 58.8 °C |
| GTATTGTCGAAAGACTAC (((..(((....)))))) | -11.4 kcal/mol | 28.5 °C |
| GAGCATGCGAAAGCACTC (((..(((....)))))) | -8.93 kcal/mol | 27 °C |
| GCTTTGCGAAAGCGCAGC (((..((....))..))) | -11.8 kcal/mol | 38.7 °C |
| GGACAGTCGAAAGACTCC (((..(((....)))))) | -12.8 kcal/mol | 31 °C |
| GCCGTTCGAAAGAAAGGC (((.(((....))).))) | -28.8 kcal/mol | 59.3 °C |
| GATCACAGCGTGATC ((((((...)))))) | -42 kcal/mol | 61.9 °C |
| GGAATCGGAAACGATTTC (.(((((....))))).) | -33.3 kcal/mol | 47.9 °C |
| GCTTACGGAAACGTAGGC ((.((((....)))).)) | -27.2 kcal/mol | 50 °C |
| GGAGGCGAAAGCCAGTCC ((((((....)))..))) | -10.6 kcal/mol | 34.1 °C |

| Sequence | folding enthalpy [1] | Tm [2] |
| --- | --- | --- |
| GGCACACGAAAGTGCGCC (((.(((....))).))) | -36.9 kcal/mol | 66.7 °C |
| TGAGGGAAACCTCA (((((....))))) | -20.9 kcal/mol | 42.2 °C |
| GGAACCCGAAAGGGCTCC (((.(((....))).))) | -32.4 kcal/mol | 54.5 °C |
| GAGTGGGGAAACCCATTC ((.((((....)))).)) | -27.2 kcal/mol | 42.5 °C |
| GTGTCGGCGAAAGCCCAC (((..(((....)))))) | -13.5 kcal/mol | 43.8 °C |
| GATACGGGAAACCATATC ((((.((....)).)))) | -19.3 kcal/mol | 28.2 °C |
| GATATTGGAAACAATGTC ((.((((....)))).)) | -30.9 kcal/mol | 36.3 °C |
| GCTGGCGAAAGCCGAGC ((((((....))).))) | -23.5 kcal/mol | 65.3 °C |
| GGGATCGAAAGATGTCCC ((((((....)))..))) | -17.3 kcal/mol | 35.9 °C |
| GGAGGCGGAAACACCCCC ((.((.(....).)).)) | -12.8 kcal/mol | 26.6 °C |
| GCTCCGCGAAAGCGCCGC ((..(((....)))..)) | -6.58 kcal/mol | 28.9 °C |
| GTATGTGAAAACATAC ((((((....)))))) | -36.2 kcal/mol | 50.4 °C |
| GTCACCGGAAACGATGAC ((((.((....)).)))) | -33.5 kcal/mol | 45.9 °C |
| GTTCCGGAAACGGAAC ((((((....)))))) | -32.4 kcal/mol | 66.3 °C |
| GATCTCATGGAGATC ((((((...)))))) | -33.9 kcal/mol | 54 °C |
| GGTGACGAAAGTCGCACC ((((((....)))..))) | -13.9 kcal/mol | 45.6 °C |
| GATCTGACGACAGATC ((((((....)))))) | -35 kcal/mol | 48.5 °C |
| GATGTAGCGAAAGCTATC (((..(((....)))))) | -12 kcal/mol | 31.4 °C |
| GATCACTGCTGTGATC ((((((....)))))) | -38.2 kcal/mol | 57.1 °C |
| GTGTTAGCGAAAGCTCAC (((..(((....)))))) | -21.9 kcal/mol | 44.2 °C |
| GCTTCGCGAAAGCCACGC ((.(.((....)).).)) | -8.03 kcal/mol | 27.8 °C |
| GTTCGCGGAAACACGAAC (((((.(....).))))) | -39.7 kcal/mol | 48.9 °C |
| GCGAATAATCGC ((((....)))) | -14 kcal/mol | 46.2 °C |

| Sequence | folding enthalpy [1] | Tm [2] |
| --- | --- | --- |
| GATCGTGGTGACGATC ((((((....)))))) | -39.1 kcal/mol | 57.6 °C |
| GATCGTATAACGATC ((((((...)))))) | -47.3 kcal/mol | 55.7 °C |
| GCAGGTCGAAAGACTGC (((.(((....)))))) | -29.8 kcal/mol | 55.9 °C |
| GTTCCGCGAAAGCGAAAC (((.(((....))).))) | -23.6 kcal/mol | 53.9 °C |
| GCCGCCGGAAACGACGGC ((((.((....)).)))) | -33.7 kcal/mol | 67 °C |
| GATCCAGGGATGGATC ((((((....)))))) | -38.9 kcal/mol | 53.3 °C |
| GATCGTTCGCACGATC ((((((....)))))) | -38 kcal/mol | 54.2 °C |
| GGCCACCGAAAGGTGCC (((.(((....)))))) | -15.8 kcal/mol | 60.8 °C |
| GACTGTGGAAACGCAGTC (((((.(....).))))) | -31.7 kcal/mol | 51.9 °C |
| GCAGCGGGAAACCGCCAC (..((((....))))..) | -8.97 kcal/mol | 29.8 °C |
| GCTTACGAAAGTAGAAGC ((((((....)))..))) | -24.3 kcal/mol | 38.2 °C |
| GAAAAGCGAAAGCTATTC (((.(((....))).))) | -19.5 kcal/mol | 36.4 °C |
| GTAATACGAAAGTAATAC (((.(((....))).))) | -20.2 kcal/mol | 34 °C |
| GCTCGGGGAAACCCAAGC (((.(((....))).))) | -17.8 kcal/mol | 45.3 °C |
| GGACTGGGAAACCAGTCC (((((((....))))))) | -35.3 kcal/mol | 68.5 °C |
| GGTTTGGGAAACTAAACC (((((.(....).))))) | -33 kcal/mol | 44.7 °C |
| GGTTTCGGAAACGGAATC (.((.((....)).)).) | -20.8 kcal/mol | 33.4 °C |
| GATGCCCGAAAGGGTATC (((.(((....))).))) | -29.8 kcal/mol | 58.2 °C |
| GATCCACTGATGGATC ((((((....)))))) | -38.5 kcal/mol | 50.4 °C |
| GTCTTTCGAAAGAAGAC (((.(((....)))))) | -25.1 kcal/mol | 38.5 °C |
| GTTTGACGAAAGTCAAC (((.(((....)))))) | -14 kcal/mol | 46 °C |
| GGCTTGGGAAACTAAGCC (((((.(....).))))) | -45.5 kcal/mol | 52.2 °C |
| GATCCCAGTAGGGATC ((((((....)))))) | -35 kcal/mol | 66 °C |
